Assay outcomes from PubChem BioAssay.
Rows were chosen to be rich in hits. Some 3.5% of all compounds tested hit in one or more screens of this group.
pPAFAH FP inh: inhibitors of human plasma PAF acetylhydrolase (pPAFAH); Q13093; recombinant pPAFAH, FP-rhodamine probe fluorescence polarization; inhibition, % at 3.39 µM; 330,000 compounds, 1.5% hits;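 active means inhibition above the mean inhibition across the screen plus 3 SD, cut at about 25% in these data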;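 further: inhibitors block binding of the rhodamine activity-based probe so polarization drops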
PAFAH2 FP inh: inhibitors of human PAFAH2 | Q99487 | recombinant PAFAH2, FP-rhodamine activity probe, fluorescence polarization | inhibition, % at 3.39 µM | 340,000 compounds, 0.99% hits;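 active means inhibition above the mean over all tested compounds plus 3 SD, cut at about 30% in these data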;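 further: inhibitors block probe labeling of enzyme so polarization drops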
PAFAH1B2 inh: inhibitors of human PAFAH1B2 | recombinant PAFAH1B2, FP-rhodamine activity probe, fluorescence polarization | inhibition, % at 3.39 µM | P68402 | 340,000 compounds, 1.2% hits;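 active means inhibition above the mean of all tested compounds plus 3 SD, cut at about 24% in these data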
Apaf-1 inh: blocks human Apaf-1 apoptosome activity; O14727; reconstituted apoptosome caspase-3 activity, DEVD-Rh110 fluorescence; inhibition, % at 20 µM; 330,000 compounds, 0.71% hits; AID 489030; active means inhibition of at least 40% at 20 µM
Target sequence (O14727 whole entry, looked up): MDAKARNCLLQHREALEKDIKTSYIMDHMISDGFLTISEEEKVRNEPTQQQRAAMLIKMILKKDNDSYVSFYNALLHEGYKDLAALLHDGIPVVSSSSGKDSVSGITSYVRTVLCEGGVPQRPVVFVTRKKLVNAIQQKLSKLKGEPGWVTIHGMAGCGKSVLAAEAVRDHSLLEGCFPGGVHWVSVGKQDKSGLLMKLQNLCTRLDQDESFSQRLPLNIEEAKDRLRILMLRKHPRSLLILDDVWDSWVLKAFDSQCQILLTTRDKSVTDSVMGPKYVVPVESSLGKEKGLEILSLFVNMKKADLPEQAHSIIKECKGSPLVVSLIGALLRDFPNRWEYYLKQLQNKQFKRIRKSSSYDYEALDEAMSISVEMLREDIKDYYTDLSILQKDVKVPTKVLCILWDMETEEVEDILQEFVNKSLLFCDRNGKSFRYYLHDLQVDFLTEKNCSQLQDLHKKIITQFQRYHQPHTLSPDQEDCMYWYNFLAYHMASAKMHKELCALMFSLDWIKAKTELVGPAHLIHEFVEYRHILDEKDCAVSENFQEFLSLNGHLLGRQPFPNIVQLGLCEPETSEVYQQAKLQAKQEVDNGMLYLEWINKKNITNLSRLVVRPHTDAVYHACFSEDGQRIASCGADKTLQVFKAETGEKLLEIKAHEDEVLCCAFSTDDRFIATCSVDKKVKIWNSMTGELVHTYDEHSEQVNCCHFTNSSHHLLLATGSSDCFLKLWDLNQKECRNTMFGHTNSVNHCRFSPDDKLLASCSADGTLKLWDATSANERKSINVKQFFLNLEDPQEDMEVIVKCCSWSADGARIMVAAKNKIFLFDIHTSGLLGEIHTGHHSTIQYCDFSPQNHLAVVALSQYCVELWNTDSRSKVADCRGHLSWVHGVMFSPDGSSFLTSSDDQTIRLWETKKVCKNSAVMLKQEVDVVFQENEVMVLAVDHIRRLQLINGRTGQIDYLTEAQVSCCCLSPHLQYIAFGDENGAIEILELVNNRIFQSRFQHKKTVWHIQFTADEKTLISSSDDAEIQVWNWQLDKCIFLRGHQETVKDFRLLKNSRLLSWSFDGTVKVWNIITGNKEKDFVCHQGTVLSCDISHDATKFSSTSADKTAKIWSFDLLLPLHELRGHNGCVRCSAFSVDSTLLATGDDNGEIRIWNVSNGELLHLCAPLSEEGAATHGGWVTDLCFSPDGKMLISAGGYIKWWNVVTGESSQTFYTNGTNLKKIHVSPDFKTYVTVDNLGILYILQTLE
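Material: cell-free apoptosome with Apaf-1, procaspase-3 and caspase-9; Buffer or medium: Hepes pH 7.5 with detergent and BSA; Reagent: cytochrome c trigger plus (Z-DEVD)2-Rh110 caspase-3 substrate; Times: compound with Apaf-1, dATP, procaspase-3 30 min, then 50 min reaction, room temperature; Technique: Rh110 fluorescence intensity.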
PAFAH1B3 FP inh: PAFAH1B3 (human) inhibition; recombinant PAFAH1B3, FP-rhodamine probe, fluorescence polarization; inhibition, % at 3.39 µM; 340,000 compounds, 0.28% hits;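 active means inhibition above the screen-wide average of all tested compounds plus 3 SD, cut at about 25% in these data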
PREPL inhibitor: inhibitors of human prolyl oligopeptidase-like enzyme PREPL. inhibition, % at 5.96 µM. 320,000 compounds, 0.68% hits. recombinant PREPL, fluorescence polarization activity-based probe. Q4J6C6. AID 2751; in the data active means inhibition above about 43%
PAFAH2 FP conf: confirmation of human PAFAH2 inhibitors. recombinant PAFAH2, FP-rhodamine activity probe, fluorescence polarization. shares compounds with PAFAH2 FP inh. 2,300 compounds, 65% hits. inhibition, % at 3.39 µM;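 active means mean inhibition over three repeats above a set limit taken from the earlier primary screen, cut at about 30% in these data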;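 further: inhibitor blocks binding of rhodamine activity probe so polarization falls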
Large screens that a line does not name were inactive (follow-up assays come after a bar, where shown).

O=C(OCC(=O)N1CCc2ccccc21)c1ccccc1F	PAFAH2 FP inh 57 | PAFAH2 FP conf 53
CCOC(=O)c1[nH]c(C)c(C(=O)OCC(=O)N2CCc3ccccc32)c1C	none
CC1(C)CC(=O)C=C(N=CC2=C(O)CC(C)(C)CC2=O)C1	PAFAH2 FP inh 33 | PAFAH2 FP conf inactive
O=C(COC(=O)c1cccs1)Nc1ccc(Cl)cn1	PAFAH2 FP inh 67 | PAFAH2 FP conf 73
O=C(COC(=O)c1cc(-c2cccs2)nn1-c1ccccc1)Nc1cccc([N+](=O)[O-])c1	PAFAH2 FP inh 32 | PAFAH2 FP conf 39
O=C(COC(=O)c1ccc(O)cc1)NC(=O)NCc1ccccc1	none
CC(=O)c1cccc(NC(=O)COC(=O)c2ccccc2C)c1	PAFAH2 FP inh 63 | PAFAH2 FP conf 62
COc1ccc(/C=C/C(=O)OCC(=O)NC2CCCC(C)C2C)cc1 (centres undefined)	PAFAH2 FP inh 82 | PAFAH2 FP conf 79
N=C1C(c2nc(-c3ccc(Cl)cc3)cs2)=C(O)CN1CCCN1CCOCC1	PAFAH2 FP inh 30, PREPL inhibitor 57 | PAFAH2 FP conf 30
Cc1noc(NS(=O)(=O)c2ccc(NC(=O)CS(=O)(=O)c3ccccc3)cc2)c1C	none
COc1ccc([C@H]2[C@H](C(=O)C(C)(C)C)N3N=Cc4ccccc4C3[C@]23N=C(c2ccccc2)OC3=O)cc1 (some centres undefined)	none
CC1=C(C#N)C(=O)NC(=O)/C1=C\c1ccc(-c2ccc(C)cc2[N+](=O)[O-])o1	PAFAH2 FP inh 35 (no result: pPAFAH FP inh, Apaf-1 inh, PREPL inhibitor) | PAFAH2 FP conf inactive
COc1ccccc1NC(=O)c1cc2c(CO)cnc(C)c2oc1=Nc1ccccc1	none
Clc1nc(CN2CCOCC2)nc2sc3c(c12)CCC3	none
O=C(/C=C/c1ccccc1)OCN1C(=O)c2ccccc2C1=O	PAFAH2 FP inh 33 | PAFAH2 FP conf inactive
CCCOc1ccccc1/C=C(\C#N)C(=O)Nc1cccc(C)n1	PAFAH2 FP inh 58 | PAFAH2 FP conf 52
O=C(COC(=O)c1ccccc1C(=O)N1CCN(c2ccccc2)CC1)Nc1ccc(F)cc1	PAFAH2 FP inh 74 | PAFAH2 FP conf 60
O=C(CN1CCN(c2ccccn2)CC1)Nc1cccc(Br)c1	none
COc1ccc(N2CCN(C(C)C(=O)N3CCCC3)CC2)cc1 (centres undefined)	none
O=C(CSc1ccccc1C(=O)O)c1ccc([N+](=O)[O-])cc1	PAFAH2 FP inh 46 | PAFAH2 FP conf 56
CCOC(=O)c1ccc(Nc2nnc(C)c3ccccc23)cc1	none
CCc1ccc(/C=C/C(=O)c2c(C)cc(C)[nH]c2=O)cc1	none
Cc1ccc(S(=O)(=O)NNC(=O)CCC(=O)Nc2ccc(C)cc2C)cc1	none
CCOc1ccc(C(=O)OCC(=O)NCc2ccco2)cc1OCC	PAFAH2 FP inh 74 | PAFAH2 FP conf 46
N[C@@H](Cc1cc(I)c(O)c(I)c1)C(=O)O	PAFAH2 FP inh 54 | PAFAH2 FP conf inactive
CC1CCN(Cc2nnc(-c3cccc(Br)c3)o2)CC1	none
CC1CCCC(C)N1C(=O)COC(=O)CNC(=O)c1ccc(Cl)cc1Cl (centres undefined)	none
COc1cc(OC)cc(C(=O)Nc2cccc3cccnc23)c1	none
CCN1C(=O)[C@H]2[C@@H](c3ccc(SC4CCCCC4)cc3)N3CCCC[C@@]3(C(=O)OC)[C@H]2C1=O	none
CCc1ccc(OCC(=O)NC(=S)Nc2ccc(C)cc2C)c(Br)c1	PAFAH2 FP inh 30 | PAFAH2 FP conf inactive
COc1ccc(-c2nc3ccc(C)cc3c(=O)o2)cc1OC	PAFAH2 FP inh 43 | PAFAH2 FP conf 42
CC(C)(C)OC(=O)N1CCC(c2c(C(=O)NC3CC3)cnn2-c2ccccc2)CC1	none
CCCN(CC(=O)Nc1ccccc1C)C(=O)c1cccc(S(=O)(=O)N2CCN(c3ccccc3)CC2)c1	none
CCCCCCC(=O)Nc1c(O)c2ccccc2[nH]c1=O	PAFAH2 FP inh 42 | PAFAH2 FP conf inactive
CCCc1ccc(C(C)NC(=S)NCc2ccc(F)cc2)cc1 (centres undefined)	none
CC(C)CCOc1cccc(OCC(=O)Nc2ccncc2)c1	none
CCN1CCN(Cc2nnc(-c3ccc(C)cc3)o2)CC1	none
CCN(CC)c1ccc(S(=O)(=O)N2CCOCC2)cc1NC(=O)COC(=O)/C=C/c1ccccc1	PAFAH2 FP inh 57 (no result: pPAFAH FP inh, Apaf-1 inh, PREPL inhibitor) | PAFAH2 FP conf 42
CN(C)CCNC(=O)c1cc2c(=O)n(C)c3ccccc3c2n1C	PAFAH2 FP inh 47 | PAFAH2 FP conf inactive
O=C(N/N=C\c1ccccc1F)c1ccc(-c2ccccc2)cc1	none (no result: pPAFAH FP inh, PREPL inhibitor)
Cc1cc(C)cc(NS(=O)(=O)c2ccc3c(c2)C(C)(C)C(=O)N3C)c1	none
O=C(OCc1nnc(-c2ccccc2)o1)c1ccccc1	PAFAH2 FP inh 57 | PAFAH2 FP conf 50
CC(C)[C@H](NC(=O)N1c2ccccc2NC(=O)[C@@H]1C(C)C)C(=O)N[C@H](Cc1ccccc1)C(=O)O	none
Cc1ccc(C(=O)OCC(=O)NCc2ccco2)cc1	PAFAH2 FP inh 45 | PAFAH2 FP conf 37
O=c1oc2ccccc2c(Nc2ccccc2O)c1[N+](=O)[O-]	none
CN(C)S(=O)(=O)c1cccc(NC(=S)N/N=C/c2cc(Br)ccc2O)c1	PAFAH2 FP inh 34 | PAFAH2 FP conf inactive
O=C(COC(=O)c1ccc2ncsc2c1)NCc1ccc(F)cc1	PAFAH2 FP inh 51 | PAFAH2 FP conf 34
CC(=O)N(c1ccc2oc(=O)sc2c1)S(=O)(=O)c1cccs1	none
CC1CCN(C(=O)CSc2nnc(CNC(=O)c3c(F)cccc3F)o2)CC1	none
O=C(CN1CCN(S(=O)(=O)c2ccccc2F)CC1)Nc1ccccc1C(=O)c1ccccc1	none
O/N=C/c1cc(Br)ccc1OCc1ccccc1F	none
Cc1[nH]n(-c2ccccc2)c(=O)c1C(=O)c1ccc([N+](=O)[O-])cc1	none
Cc1ccc(C(=O)OCC(=O)N2CCc3ccccc32)cc1	PAFAH2 FP inh 63 | PAFAH2 FP conf 63
COc1cc(CNC(C)c2ccccc2)cc(Cl)c1OCC(=O)Nc1ccccc1 (centres undefined)	none
COc1ccc(NC(=O)Nc2cc(C(C)(C)C)on2)cc1OC	none
O=C(COC(=O)c1ccc(OC(F)F)cc1)Nc1cccc(S(=O)(=O)NC2=NCCC2)c1	PAFAH2 FP inh 31 | PAFAH2 FP conf inactive
Cc1ccc(-c2nc3ccccc3c(=O)o2)cc1	PAFAH2 FP inh 81 | PAFAH2 FP conf 73
COC(=O)c1ccc(/C=N/OCC(=O)NC2CCCC(C)C2C)cc1 (centres undefined)	none
